Data as given in PubChem BioAssay.
Calls of active or inactive are those of the source.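 How the source made its calls, unless noted: active means inhibition at or above 50% at 10 µM; inactive means inhibition below 50%.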

How the values were obtained:
[1] = inhibitors of TNFa-induced NFkB p65 translocation, primary screen, imaging, HUVEC, MLSMR starter and 10KST1 sets (AID 438;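 active means inhibition above 20% together with a positive visual image hit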;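 further: compound added about 3h40 before a 20 min TNFalpha stimulation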;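 on inhibition: signal is the nuclear over cytoplasmic p65 intensity ratio per well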); conditions: HUVEC TNFa-induced p65 nuclear translocation; cell count: measured here: nuclei count (cytotoxicity indicator), at 2.08 µM; inhibition: at 2 µM, stronger effect = higher value, 0% TNFa-plus-vehicle, 100% no-TNFa wells
[2] = inhibitors of mutant huntingtin aggregation, primary screen, imaging, exon1htt(103Q)mCFP cells, high-content imaging (AID 483;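 active means visual image review flags a hit and inhibition of aggregation exceeds 20%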;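 further: compound exposure lasted 3 days before fixation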;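 on nuclei count: percent of the per-plate median nuclei count of sample wells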); conditions: exon1htt(103Q)mCFP cell line, aggregate imaging, at 2 µM; inhibition of aggregation: stronger effect = higher value; nuclei count: measured here: cell count, toxicity
[3] = inhibitors of E-selectin induction by TNFa, primary screen, imaging, HUVEC, immunofluorescence, MLSMR starter and 10KST1 sets (AID 487;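 active means visually confirmed hit in the image check and inhibition above 20%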;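 on inhibition: signal is fraction of cell area covered by stained E-selectin grains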;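 on nuclei count: 100% = median nuclei count of all wells on the same plate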); conditions: HUVEC TNFalpha-induced E-selectin immunofluorescence imaging, at 2 µM; inhibition: stronger effect = higher value; nuclei count: measured here: cell number, toxicity
[4] = target: Voltage-gated potassium channel subunit beta-2 (Rattus norvegicus) (UniProt P62483); test: KvBeta enzyme negative modulators, primary screen, biochemical, NADPH fluorescence (AID 622;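 active means fluorescence slope higher than the sample average by over 3 SD, cut at about -0.22 in these data, passing the limit was not always enough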;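 further: slope of raw intensity against log time taken from 70 to 1610 s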); conditions: recombinant KvBeta, 4-cyanobenzaldehyde reduction, at 10 µM, stronger effect = higher value
[5] = target: Voltage-gated potassium channel subunit beta-2 (Rattus norvegicus) (UniProt P62483); test: KvBeta positive modulators, primary screen, biochemical, NADPH fluorescence (AID 623;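 active means NADPH fluorescence slope more negative than the mean of all samples by about 3 SD, 99.7% confidence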;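 further: fluorescence intensity change per second fitted from 20 to 320 s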); conditions: Recombinant KvBeta, NADPH fluorescence decrease slope, 10 min; at 10 µM; stronger effect = lower value
[6] = target: Muscarinic acetylcholine receptor M4 (Homo sapiens) (UniProt P08173); test: compounds altering M4/GIRK thallium flux, either direction, primary screen, M4 allosteric agonist project, cell-based, HEK293 M4/GIRK, BTC-AM (AID 625;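 active means fluorescence slope after compound addition differing from the mean of all tested samples at 99.7% confidence, mostly higher but some lower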;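 further: thallium influx through GIRK channels coupled to M4 in HEK293 cells with BTC-AM dye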); conditions: at 10 µM, actives lie on both sides
How it was run: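 Assay system: HEK293 cells with M4 receptor and GIRK channels / Controls: carbachol and DMSO controls / Schedule: 1 h dye loading, 2 min kinetic read / Technique: kinetic fluorescence with BTC-AM dye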

[7] = inhibitors of Sendai virus-induced IRF3 signaling, primary screen, TLR/RLR signaling modifier project, cell-based, Sendai virus stimulus, luciferase, 10K MLSCN set (AID 602276); conditions: HEK293 RL24 IRF3 luciferase reporter, at 10 µM, stronger effect = higher value;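 further: firefly luciferase from ISG56 promoter only with Renilla not read in this screen; 0% = Sendai virus plus DMSO and 100% = medium plus DMSO without virus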
[8] = inhibitors of poly I:C-induced TLR3 signaling, primary screen, cell-based, poly I:C stimulus, luciferase, 10K MLSCN set (AID 602277;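 active means inhibition of the reporter signal at or above 50%; inactive means inhibition below 50%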); conditions: HEK293-TLR3 RL24 IRF3 luciferase reporter, at 10 µM, stronger effect = higher value

Sequence of Muscarinic acetylcholine receptor M4 (Homo sapiens) (P08173 whole entry, looked up): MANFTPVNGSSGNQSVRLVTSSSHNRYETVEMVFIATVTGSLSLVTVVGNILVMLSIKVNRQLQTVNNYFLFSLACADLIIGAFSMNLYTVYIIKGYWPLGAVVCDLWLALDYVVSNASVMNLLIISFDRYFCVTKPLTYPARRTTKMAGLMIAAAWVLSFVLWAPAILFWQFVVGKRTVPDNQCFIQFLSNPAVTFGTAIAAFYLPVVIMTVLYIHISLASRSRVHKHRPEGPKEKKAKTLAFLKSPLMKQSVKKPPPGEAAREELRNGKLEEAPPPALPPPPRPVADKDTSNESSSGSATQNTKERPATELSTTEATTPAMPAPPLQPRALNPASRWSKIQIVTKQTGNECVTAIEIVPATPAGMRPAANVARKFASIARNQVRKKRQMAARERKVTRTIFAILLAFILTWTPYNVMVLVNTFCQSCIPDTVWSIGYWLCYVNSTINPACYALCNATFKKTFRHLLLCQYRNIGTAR
Sequence of Voltage-gated potassium channel subunit beta-2 (Rattus norvegicus) (P62483 whole entry, looked up): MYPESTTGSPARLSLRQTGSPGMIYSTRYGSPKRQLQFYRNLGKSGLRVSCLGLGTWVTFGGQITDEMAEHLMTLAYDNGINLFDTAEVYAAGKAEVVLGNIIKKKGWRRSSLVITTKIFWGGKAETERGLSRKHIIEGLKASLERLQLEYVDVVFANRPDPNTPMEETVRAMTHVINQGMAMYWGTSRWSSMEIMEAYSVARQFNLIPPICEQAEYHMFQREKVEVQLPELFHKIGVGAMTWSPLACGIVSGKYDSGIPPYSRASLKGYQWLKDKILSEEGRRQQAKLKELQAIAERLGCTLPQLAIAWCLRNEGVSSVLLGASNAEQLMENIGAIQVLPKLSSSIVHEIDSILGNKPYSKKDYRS

| SMILES | cell count [1] | inhibition [1] | inhibition of aggregation [2] | nuclei count [2] [%] | inhibition [3] | nuclei count [3] [%] | fluorescence slope [4] | NADPH fluorescence slope [5] | fluorescence slope [6] | inhibition [7] | inhibition [8] |
| --- | --- | --- | --- | --- | --- | --- | --- | --- | --- | --- | --- |
| CCOC(=O)CC1(CC(=O)OCC)NC(=O)c2c(C)sc(C(=O)OCC)c2N1 | 704 | -3.5% (inactive) | 16% (inactive) | 94.4 | 3.1% (inactive) | 112 | -0.402 (inactive) | -3.3e-06 (inactive) | 0.00375 (inactive) | 10.5% (inactive) | 17% (inactive) |
| CCCCCn1c(=O)[nH]c2cc(C(=O)NCCCN3CCCCC3)ccc2c1=O | 255 | -2.1% (inactive) | -0.1% (inactive) | 77.4 | -32.3% (inactive) | 109 | -0.298 (inactive) | -5.4e-05 (inactive) | 0.00603 (inactive) | 7.49% (inactive) | 6.91% (inactive) |
| CC(C)(C)C(=O)N=C1SC2CS(=O)(=O)CC2N1c1ccc2c(c1)OCO2 (stereo not drawn) | 454 | 5.8% (inactive) | 2% (inactive) | 96.6 | 6.6% (inactive) | 132 | -0.546 (inactive) | -4.1e-05 (inactive) | 0.0052 (inactive) | -0.393% (inactive) | 7.75% (inactive) |
| COc1ccc2nc(NC(=O)C(NS(=O)(=O)c3cccs3)C(C)C)sc2c1 (stereo not drawn) | 365 | 0.9% (inactive) | -16.1% (inactive) | 97.8 | -222% (inactive) | 104 | -0.532 (inactive) | 1.5e-05 (inactive) | 0.00546 (inactive) | 17.4% (inactive) | 21% (inactive) |
| Cc1cc(C)c(-c2cc(C(=O)Nc3c(C)n(C)n(-c4ccccc4)c3=O)[nH]n2)c(O)c1 | 434 | 1.8% (inactive) | -1.8% (inactive) | 111 | -51.7% (inactive) | 105 | -0.585 (inactive) | 3.8e-05 (inactive) | 0.00571 (inactive) | 8.55% (inactive) | 101% (active) |
| O=C(Nc1cccnc1)Nc1ccc2c(c1)OCO2 | 420 | 0.8% (inactive) | -14.9% (inactive) | 121 | 6% (inactive) | 51.1 | -0.418 (inactive) | 6.4e-06 (inactive) | 0.00717 (inactive) | -19.2% (inactive) | -53.4% (inactive) |
| O=C(NCc1ccco1)c1noc2c1CCCCC2 | 245 | 1.3% (inactive) | 1.9% (inactive) | 103 | -32.5% (inactive) | 117 | -0.549 (inactive) | -2.4e-05 (inactive) | 0.00608 (inactive) | -4% (inactive) | -51.6% (inactive) |
| CCC(Sc1nc2n[nH]c(C)c2c(=N)n1-c1cc(Cl)ccc1C)C(=O)N1CCOCC1 (stereo not drawn) | 338 | -2.1% (inactive) | 11.8% (inactive) | 97.6 | -273% (inactive) | 108 | -0.593 (inactive) | -1.6e-05 (inactive) | 0.00508 (inactive) | -6.83% (inactive) | 10% (inactive) |
| O=C(c1ccccc1)c1coc2ccc(O)c(CN3CCOCC3)c12 | 651 | -5.8% (inactive) | 8.4% (inactive) | 77.4 | 1.5% (inactive) | 102 | -0.577 (inactive) | 3.5e-06 (inactive) | 0.00407 (inactive) | 14.5% (inactive) | 18.2% (inactive) |
| CCOc1ccc(C(c2nnnn2Cc2ccccc2)N2CCN(C(=O)c3ccco3)CC2)cc1 (stereo not drawn) | 621 | -0.2% (inactive) | -6.3% (inactive) | 101 | 20% (inactive) | 104 | -0.492 (inactive) | -2.2e-06 (inactive) | 0.00546 (inactive) | -3.47% (inactive) | 9.07% (inactive) |
| CCOC(=O)CN(C)Cc1c[nH]c2ccccc12 | 442 | -2.2% (inactive) | -15.3% (inactive) | 93.9 | 17.6% (inactive) | 78.5 | -0.426 (inactive) | -4.3e-05 (inactive) | 0.00441 (inactive) | 27.3% (inactive) | 36.9% (inactive) |
| COc1ccccc1-c1ccc(Nc2cccc(C(C)=O)c2)nn1 | 319 | -11.3% (inactive) | -0.2% (inactive) | 74.7 | 0.3% (inactive) | 103 | -0.576 (inactive) | -6e-05 (inactive) | 0.00562 (inactive) | 12.1% (inactive) | -36.2% (inactive) |
| CCOc1ccc(CN2CCN(c3cc(C)nc4c5c(C)cc(C)nc5nn34)CC2)cc1 | 361 | -7.1% (inactive) | 5% (inactive) | 108 | 1.9% (inactive) | 114 | -0.385 (inactive) | 1.9e-05 (inactive) | 0.00419 (inactive) | 11.7% (inactive) | 22.8% (inactive) |
| CCn1nnnc1NCc1cccn1C | 401 | 11% (inactive) | -12% (inactive) | 110 | -41.2% (inactive) | 100 | -0.414 (inactive) | 0.000106 (inactive) | 0.00612 (inactive) | 16.1% (inactive) | 22% (inactive) |
| CC(C)(C)N(Cc1cc2ccccc2[nH]c1=O)C(=O)C1CCCCC1 | 510 | -1.4% (inactive) | -4.5% (inactive) | 110 | 4% (inactive) | 95.6 | -0.455 (inactive) | -7.9e-05 (inactive) | 0.00597 (inactive) | -3.62% (inactive) | 9.15% (inactive) |
| O=C1c2cccnc2C(O)N1Cc1ccc(F)cc1 (stereo not drawn) | 375 | 1.1% (inactive) | 13.7% (inactive) | 118 | -11.7% (inactive) | 116 | -0.354 (inactive) | -8.5e-05 (inactive) | 0.00468 (inactive) | 10.8% (inactive) | 17.7% (inactive) |
| CN1CCCc2cc(C#N)c(=O)[nH]c21 | 492 | -9.7% (inactive) | -0.4% (inactive) | 108 | 3.9% (inactive) | 85 | -0.117 (active) | 1e-05 (inactive) | 0.00776 (inactive) | 11.5% (inactive) | 14% (inactive) |
| COCC(=O)N(Cc1nc2ccccc2c(=O)[nH]1)Cc1cccs1 | 608 | -5.4% (inactive) | -6.1% (inactive) | 105 | -64.2% (inactive) | 114 | -0.557 (inactive) | -3e-05 (inactive) | 0.00566 (inactive) | 20.3% (inactive) | 22.3% (inactive) |
| O=C(Cn1ccc2ccccc2c1=O)NCCC(=O)NC1CCN(Cc2ccccc2)CC1 | 661 | -8.5% (inactive) | 2.9% (inactive) | 83.9 | -130% (inactive) | 129 | -0.486 (inactive) | -0.000203 (inactive) | 0.00456 (inactive) | -8.1% (inactive) | 0.132% (inactive) |
| CC1(C)Cc2noc(N)c2C(C)(C)N1OC(=O)c1cccs1 | 379 | 0% (inactive) | 5.5% (inactive) | 110 | -80.4% (inactive) | 129 | -0.46 (inactive) | 1.8e-05 (inactive) | 0.00603 (inactive) | 4.03% (inactive) | 12.6% (inactive) |
| Cc1ccc(F)cc1NC(=O)Cc1nn(C)c(=O)c2ccccc12 | 247 | 0.9% (inactive) | 4.8% (inactive) | 93.3 | 17.2% (inactive) | 102 | -0.555 (inactive) | -2.8e-05 (inactive) | 0.00476 (inactive) | 7.41% (inactive) | -19% (inactive) |
| COc1cc2c(cc1OC)C(c1cc(OC)c(OC)c(OC)c1)NCC2 (stereo not drawn) | 514 | 1.8% (inactive) | 10.4% (inactive) | 104 | -28.8% (inactive) | 102 | -0.546 (inactive) | -2.1e-05 (inactive) | 0.00597 (inactive) | 15.4% (inactive) | 20.5% (inactive) |
| Cn1nc(-c2ccc(C(=O)NCC3CCCO3)cc2)c2ccccc2c1=O (stereo not drawn) | 796 | -3.5% (inactive) | 37.8% (inactive) | 104 | -18.3% (inactive) | 116 | -0.574 (inactive) | -5.3e-05 (inactive) | 0.00681 (inactive) | 19.3% (inactive) | 31.4% (inactive) |
| CC(C)OP(=O)(c1ccc(N(C)C)cc1)C(O)c1ccccc1F (stereo not drawn) | 720 | -7.2% (inactive) | 12.5% (inactive) | 117 | -14.7% (inactive) | 117 | -0.541 (inactive) | -5.1e-05 (inactive) | 0.00489 (inactive) | 11.8% (inactive) | 22.5% (inactive) |
| COCC(=O)Nc1sc2c(c1C(=O)OC)C(C(=O)OC)CC2 (stereo not drawn) | 403 | -3.4% (inactive) | -1.9% (inactive) | 93.9 | 9.9% (inactive) | 105 | -0.481 (inactive) | 7e-05 (inactive) | 0.00577 (inactive) | -8.7% (inactive) | 0.35% (inactive) |
| COc1ccccc1N1CCN(C(=O)c2ccc(CS(=O)(=O)c3ccccc3OC)o2)CC1 | 550 | -12.7% (inactive) | -6.3% (inactive) | 110 | -68.7% (inactive) | 113 | -0.478 (inactive) | 3.4e-05 (inactive) | 0.00677 (inactive) | 6.55% (inactive) | 15.7% (inactive) |
| O=C(NC1CCCC1)c1ccc(S(=O)(=O)N2CCCC2)cc1 | 452 | -8% (inactive) | 1.5% (inactive) | 104 | -93.7% (inactive) | 120 | -0.344 (inactive) | -1.7e-05 (inactive) | 0.0102 (inactive) | -19.5% (inactive) | -26.9% (inactive) |
| O=C(O)c1ccccc1C(=O)Nc1ccccc1 | 476 | -6% (inactive) | -8.6% (inactive) | 82.7 | -88.4% (inactive) | 143 | -0.5 (inactive) | -0.000287 (inactive) | 0.00478 (inactive) | 5.22% (inactive) | 8.4% (inactive) |
